Measurements of several laboratories.
Lines come from different studies, so protocols differ.
P2RY14: P2Y purinoceptor 14 (P2RY14, Homo sapiens, UniProt Q15391)
CDPK1: Calcium-dependent protein kinase 1 (CDPK1, Plasmodium falciparum, UniProt P62344)
Nuclear receptor subfamily 4 group A member 2: Nuclear receptor subfamily 4 group A member 2 (Homo sapiens, UniProt P43354)

Structure (SMILES)	target	test	system	setting	quantity	result
COc1ccc(OCC(=O)N[C@@H](Cc2c[nH]c3ccccc23)C(=O)OC(C)C)cc1	P2RY14	cAMP, antagonist	HEK293	0.1 µM	inhibition	85.6%
C1=C/COCc2cc(ccc2OCCN2CCCC2)Nc2nccc(n2)-c2cccc(c2)COC/1	CDPK1	binding		0.1 µM	remaining binding	36%
COc1ccc2oc(-c3ccc4nc(N)oc4c3)c/c(=N\c3ccccc3NC(=O)CCN)c2c1	TGF-beta receptor type-1 (TGFBR1, Homo sapiens, UniProt P36897)	binding		1 µM	remaining binding	111%
O=C(N[C@@H](Cc1c[nH]c2ccccc12)C(=O)O)c1ccco1	P2RY14	cAMP, antagonist	HEK293	0.1 µM	inhibition	73.6%
CCCCC(=O)Nc1ccc(-c2ccc3ncn(CCC)c(=O)c3c2)cn1	CDPK1	binding, competition with immobilised ligand		0.5 µM	remaining binding	100%
CCN1CCN(c2cc(N3CCN(CC)CC3)nc(NCCNc3ccnc4cc(Cl)ccc34)n2)CC1	Nuclear receptor subfamily 4 group A member 2	thermal stability, DSF		100 µM	ΔTm	-0.12 °C
Cc1cc(O)c(-c2ccc([C@@H](C)CN(C)C)cc2)c2c1[nH]c(=O)c1sccc12	Mitogen-activated protein kinase kinase kinase 1 (MAP3K1, Homo sapiens, UniProt Q13233)	enzyme activity, inhibitor		0.1 µM	inhibition	4.39%
COC(=O)[C@H](Cc1c[nH]c2ccccc12)NC(=O)COc1ccc(C)cc1	P2RY14	cAMP, antagonist	HEK293	0.1 µM	inhibition	-20%
CN1C(C(=O)Nc2ccccn2)=C(O)c2sc(Cl)cc2S1(=O)=O	Nuclear receptor subfamily 4 group A member 2	thermal stability, DSF		100 µM	ΔTm	0.18 °C
